Laboratory results published in ChEMBL document CHEMBL3098021, “New anti-inflammatory cembranoid diterpenoids from the Vietnamese soft coral Lobophytum crassum” (Bioorg Med Chem Lett, 2014).
pIC50: −log10 of the molar value.

Key:
[1] = system: HepG2; experiment: Inhibition of TNF-alpha-induced COX2 mRNA expression in human HepG2 cells preincubated for 1 hr followed by TNF-alpha challenge measured after 6 hrs by RT-PCR analysis; type: functional, cell-based
[2] = system: HepG2; experiment: Inhibition of TNF-alpha-induced iNOS mRNA expression in human HepG2 cells preincubated for 1 hr followed by TNF-alpha challenge measured after 6 hrs by RT-PCR analysis; type: functional, cell-based
[3] = system: HepG2; experiment: (§1) Inhibition of TNF-alpha-induced NF-kappaB transcriptional activation in human HepG2 cells preincubated for 1 hr followed by TNF-alpha challenge measured after 1 hr by luciferase reporter gene assay; type: cell-based
How it was run: (§2)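 HepG2 cells were transfected with an NF-κB-responsive firefly luciferase reporter plasmid (minimal CMV promoter plus tandem NF-κB response elements) and stimulated with 10 ng/mL TNFα. Compounds were tested across a concentration range, with a DMSO vehicle control and sulfasalazine (1.0 µM) as positive control. Luciferase activity was read out, data are mean ± SD (n = 3), and IC50 was derived from the dose–response.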

[4] = as §1; type: cell-based; how it was run: as §2

SMILES | inhibition [1] | inhibition [2] | inhibition [3] | pIC50 [4]
C/C1=C\[C@@H]2O[C@@H](O)[C@@]3(C)O[C@@]23CC/C(C)=C/CC[C@](C)(O)[C@H](O)CC1 | Dose-dependent effect | Dose-dependent effect | Dose-dependent effect | 5.18
C=C1CO[C@H]2/C=C(\C)CC[C@@H](O)[C@@](C)(O)C/C=C/[C@](C)(O)CC[C@@]12O |  |  |  | < 4.70
C=C1CO[C@H]2/C=C(\C)CC[C@@H](O)[C@@](C)(O)C/C=C/[C@@](C)(O)CC[C@@]12O |  |  |  | < 4.70
O=C(O)c1cc(/N=N/c2ccc(S(=O)(=O)Nc3ccccn3)cc2)ccc1O [SULFASALAZINE] |  |  |  | 6.05
C/C1=C\[C@@H]2O[C@@H](O)[C@@]3(C)O[C@@]23CC/C(C)=C/CC[C@](C)(O)[C@@H](O)CC1 | Dose-dependent effect | Dose-dependent effect | Dose-dependent effect | 5.20
